From ChEMBL document CHEMBL4837261, “Optimization of TopoIV Potency, ADMET Properties, and hERG Inhibition of 5-Amino-1,3-dioxane-Linked Novel Bacterial Topoisomerase Inhibitors: Identification of a Lead with In Vivo Efficacy against MRSA” (J Med Chem, 2021)
≈ marks a conversion by molar mass, not a printed value.

Tests used:
Staphylococcus aureus [1] = assay: Antibacterial activity against Staphylococcus aureus harbouring GyrA D83N mutant by CLSI method; assay type: functional
Staphylococcus aureus [2] = assay: Selectivity ratio of IC50 for inhibition of Staphylococcus aureus Gyrase D83N mutant to IC50 for inhibition of Staphylococcus aureus Gyrase
In short: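 Ratio of two IC50s: the IC50 from the D83N mutant gyrase supercoiling assay (commercial kit) divided by the IC50 from the gel-based wild-type S. aureus gyrase supercoiling assay.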

Staphylococcus aureus [3] = assay: Antibacterial activity against Staphylococcus aureus ATCC 29213 by CLSI method; assay type: functional
Staphylococcus aureus [4] = assay: Antibacterial activity against methicillin-resistant Staphylococcus aureus USA300 by CLSI method; assay type: functional
Staphylococcus aureus [5] = assay: Selectivity index, ratio of IC50 for inhibition of Staphylococcus aureus topoisomerase IV decatenation activity to IC50 for inhibition of Staphylococcus aureus DNA gyrase supercoiling activity
In short: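 Both IC50s were measured in gel-based assays with S. aureus enzymes: supercoiling inhibition for DNA gyrase and decatenation inhibition for TopoIV. The ratio is TopoIV IC50 divided by gyrase IC50.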

Staphylococcus aureus [6] = assay: Antibacterial activity against Staphylococcus aureus 3527 by CLSI method; assay type: functional
DNA gyrase [7] = target: DNA gyrase (Staphylococcus aureus, UniProt P0A0K8+P20831); assay: Inhibition of Staphylococcus aureus Gyrase supercoiling activity assessed as reduction in supercoiling pBR322 DNA by measuring relaxation by bromophenol blue staining based TAE gel method; assay type: protein-complex assay
Topoisomerase IV = Topoisomerase IV (Staphylococcus aureus, UniProt P0C1S7+P0C1U9); assay: Inhibition of Staphylococcus aureus topoisomerase IV decatenation activity using kDNA as substrate by ethidium bromide/bromophenol blue staining based agarose gel electrophoresis analysis; assay type: protein-complex assay
Staphylococcus aureus [8] = assay: Antibacterial activity against cystic fibrosis isolate Staphylococcus aureus by CLSI method; assay type: functional
DNA gyrase [9] = target: DNA gyrase (Staphylococcus aureus, UniProt P0A0K8+P20831, D83N); assay: Inhibition of Staphylococcus aureus DNA Gyrase D83N mutant assessed as reduction in supercoiling pBR322 DNA by measuring relaxation by bromophenol blue staining based TAE gel method
[10] = Growth inhibition of human K/VP.5 cells incubated for 48 hrs by NBTI cell counting analysis; assay type: functional; settings: K562, 48 h
Streptococcus pneumoniae = assay: Antibacterial activity against Streptococcus pneumoniae by CLSI method; assay type: functional
Acinetobacter baumannii = assay: Antibacterial activity against Acinetobacter baumannii by CLSI method; assay type: functional
Staphylococcus aureus [11] = assay: Antibacterial activity against Staphylococcus aureus by CLSI method; assay type: functional
In short: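 MICs were determined by broth microdilution per CLSI guidelines, in triplicate at minimum. Strains were S. aureus ATCC 29213, MRSA USA300 and a cystic fibrosis respiratory isolate, and ranges are given where seen.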

Enterococcus sp. = assay: Antibacterial activity against Enterococcus sp. by CLSI method; assay type: functional

Compound	MIC (Staphylococcus aureus [1])	Ratio IC50 (Staphylococcus aureus [2])	MIC (Staphylococcus aureus [3])	MIC (Staphylococcus aureus [4])	Ratio IC50 (Staphylococcus aureus [5])	MIC (Staphylococcus aureus [6])	IC50 (DNA gyrase [7])	IC50 (Topoisomerase IV)	MIC (Staphylococcus aureus [8])	IC50 (DNA gyrase [9])	IC50 [10]	MIC50 (Streptococcus pneumoniae)	MIC50 (Acinetobacter baumannii)	MIC50 (Staphylococcus aureus [11])	MIC50 (Enterococcus sp.)
COc1ccc2ccc(F)c(C[C@H](O)[C@H]3OC[C@H](NCc4cc5c(nn4)OCCS5)CO3)c2n1	4 µg/mL (≈ 8.19 µM)	99	0.25 µg/mL (≈ 0.512 µM)	0.5 µg/mL (≈ 1.02 µM)	39	0.5 µg/mL (≈ 1.02 µM)	0.12 µM	4.6 µM	0.25 µg/mL (≈ 0.512 µM)	12 µM	–	–	–	–	–
COc1ccc2ncc(F)c(C[C@H](O)[C@H]3OC[C@H](NCc4ccc5c(n4)NC(=O)CO5)CO3)c2c1	4 µg/mL (≈ 8.26 µM)	–	0.5 µg/mL (≈ 1.03 µM)	0.25 µg/mL (≈ 0.516 µM)	–	0.25 µg/mL (≈ 0.516 µM)	0.084 µM	1.3 µM	0.5 µg/mL (≈ 1.03 µM)	1.9 µM	> 50 µM	–	–	–	–
COc1ccc2ncc(F)c(C[C@H](O)[C@H]3OC[C@H](NCc4cc5c(cn4)OCCO5)CO3)c2c1	> 8 µg/mL	–	0.25 µg/mL (≈ 0.53 µM)	0.5 µg/mL (≈ 1.06 µM)	136	0.5 µg/mL (≈ 1.06 µM)	0.042 µM	5.7 µM	0.5 µg/mL (≈ 1.06 µM)	–	–	2 µg/mL (≈ 4.24 µM)	64 µg/mL (≈ 136 µM)	0.25 µg/mL (≈ 0.53 µM)	0.12 µg/mL (≈ 0.255 µM)
COc1ccc2ncc(F)c(C[C@H](O)[C@H]3OC[C@H](NCc4ccc5c(c4)OCCO5)CO3)c2c1	4 µg/mL (≈ 8.5 µM)	72	0.125 µg/mL (≈ 0.266 µM)	0.125 µg/mL (≈ 0.266 µM)	73	0.125 µg/mL (≈ 0.266 µM)	0.031 µM	2.3 µM	0.25 µg/mL (≈ 0.531 µM)	2.2 µM	–	1 µg/mL (≈ 2.13 µM)	64 µg/mL (≈ 136 µM)	0.06 µg/mL (≈ 0.128 µM)	0.06 µg/mL (≈ 0.128 µM)
COc1ccc2ccc(F)c(C[C@H](O)[C@H]3OC[C@H](NCc4cc5c(cn4)OCCO5)CO3)c2n1	2 µg/mL (≈ 4.24 µM)	–	0.125 µg/mL (≈ 0.265 µM)	0.25 µg/mL (≈ 0.53 µM)	67	0.125 µg/mL (≈ 0.265 µM)	0.013 µM	0.87 µM	0.125 µg/mL (≈ 0.265 µM)	–	–	–	–	–	–
COc1ccc2ncc(F)c(C(O)C[C@H]3OC[C@H](NCc4ccc(Cl)c(Cl)c4)CO3)c2n1 (mixture of isomers)	4 µg/mL (≈ 8.29 µM)	–	0.125 µg/mL (≈ 0.259 µM)	0.25 µg/mL (≈ 0.518 µM)	2.7	≤ 0.25 µg/mL	0.22 µM	0.6 µM	0.25 µg/mL (≈ 0.518 µM)	–	–	–	–	–	–
COc1ccc2ncc(F)c(C(O)C[C@H]3OC[C@H](NCc4cc5c(nn4)OCCS5)CO3)c2c1 (mixture of isomers)	16 µg/mL (≈ 32.8 µM)	–	0.5 µg/mL (≈ 1.02 µM)	1 µg/mL (≈ 2.05 µM)	–	1 µg/mL (≈ 2.05 µM)	0.37 µM	11 µM	1 µg/mL (≈ 2.05 µM)	–	> 200 µM	–	–	–	–
COc1ccc2ncc(F)c(C[C@H](O)[C@H]3OC[C@H](NCc4cc5c(cn4)OCCC5)CO3)c2n1	8 µg/mL (≈ 17 µM)	–	0.125 µg/mL (≈ 0.266 µM)	–	–	0.5 µg/mL (≈ 1.06 µM)	0.14 µM	1.3 µM	0.5 µg/mL (≈ 1.06 µM)	13 µM	80.5 µM	–	–	–	–
COc1ccc2ncc(F)c(C[C@H](O)[C@H]3OC[C@H](NCc4cc5c(nn4)OCCO5)CO3)c2n1	2 µg/mL (≈ 4.22 µM)	–	0.125 µg/mL (≈ 0.264 µM)	0.25 µg/mL (≈ 0.528 µM)	–	0.25 µg/mL (≈ 0.528 µM)	32 µM	4.8 µM	0.25 µg/mL (≈ 0.528 µM)	47 µM	> 200 µM	–	–	–	–
COc1ccc2ncc(F)c(C[C@H](O)[C@H]3OC[C@H](NCc4ccc(C)cc4)CO3)c2n1	8 µg/mL (≈ 18.7 µM)	–	0.125 µg/mL (≈ 0.292 µM)	≤ 0.25 µg/mL	–	≤ 0.25 µg/mL	0.16 µM	2.7 µM	0.25 µg/mL (≈ 0.585 µM)	6.5 µM	46.9 µM	–	–	–	–
COc1ccc2ncc(F)c(C[C@H](O)[C@H]3OC[C@H](NCc4ccc(Cl)c(Cl)c4)CO3)c2c1	4 µg/mL (≈ 8.31 µM)	–	0.125 µg/mL (≈ 0.26 µM)	0.25 µg/mL (≈ 0.519 µM)	24	0.25 µg/mL (≈ 0.519 µM)	0.056 µM	1.3 µM	0.5 µg/mL (≈ 1.04 µM)	–	–	–	–	–	–
COc1ccc2ccc(F)c(C[C@H](O)[C@H]3OC[C@H](NCc4ccc(Cl)c(Cl)c4)CO3)c2n1	4 µg/mL (≈ 8.31 µM)	–	0.25 µg/mL (≈ 0.519 µM)	0.5 µg/mL (≈ 1.04 µM)	54	0.25 µg/mL (≈ 0.519 µM)	0.043 µM	2.3 µM	0.25 µg/mL (≈ 0.519 µM)	–	–	–	–	–	–
COc1ccc2ncc(F)c(C(O)C[C@H]3OC[C@H](NCc4ccc(C)cc4)CO3)c2c1 (mixture of isomers)	16 µg/mL (≈ 37.5 µM)	–	0.125 µg/mL (≈ 0.293 µM)	0.5 µg/mL (≈ 1.17 µM)	–	0.5 µg/mL (≈ 1.17 µM)	0.11 µM	14 µM	0.5 µg/mL (≈ 1.17 µM)	–	21.7 µM	–	–	–	–
